Columns and labels:
[1] = biological target: Aurora kinase B/Inner centromere protein (Homo sapiens, UniProt Q96GD4); assay: Inhibition of Aurora-B/INCENP (unknown origin) using biotinylated STK2 substrate incubated for 30 mins by HTRF assay; format: protein-complex assay
Outline: (§1)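 Biochemical kinase inhibition was read by HTRF with 20 µM ATP. Aurora B was assayed as its complex with the activator INCENP. For Aurora A, IC50 curves were recorded at different TPX2 concentrations.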

Aurora kinase A = biological target: T1, Aurora kinase A (Homo sapiens, UniProt O14965); assay: Inhibition of His-tagged human Aurora A kinase ([…] residues) expressed in Escherichia coli BL21 (DE3) Rosetta cells using biotinylated STK2 substrate incubated for 30 mins in presence of 2 uM TPX2 by HTRF assay; outline: as §1
T1 sequence (O14965 whole entry): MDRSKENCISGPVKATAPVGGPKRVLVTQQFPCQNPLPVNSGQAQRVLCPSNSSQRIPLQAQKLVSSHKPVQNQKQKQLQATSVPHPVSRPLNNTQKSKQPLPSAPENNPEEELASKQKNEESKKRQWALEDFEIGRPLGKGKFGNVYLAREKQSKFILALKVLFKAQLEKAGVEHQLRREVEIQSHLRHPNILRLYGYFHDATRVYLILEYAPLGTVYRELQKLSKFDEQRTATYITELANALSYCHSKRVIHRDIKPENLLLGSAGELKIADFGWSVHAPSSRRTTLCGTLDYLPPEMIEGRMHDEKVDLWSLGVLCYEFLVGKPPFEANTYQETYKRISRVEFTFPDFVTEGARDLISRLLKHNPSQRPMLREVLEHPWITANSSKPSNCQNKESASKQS

Aurora kinase C = biological target: T2, Aurora kinase C (Homo sapiens, UniProt Q9UQB9); assay: Binding affinity to human Aurora C kinase expressed in Escherichia coli BL21 cells incubated for 1 hr by active site directed binding competition assay
T2 sequence (Q9UQB9 whole entry): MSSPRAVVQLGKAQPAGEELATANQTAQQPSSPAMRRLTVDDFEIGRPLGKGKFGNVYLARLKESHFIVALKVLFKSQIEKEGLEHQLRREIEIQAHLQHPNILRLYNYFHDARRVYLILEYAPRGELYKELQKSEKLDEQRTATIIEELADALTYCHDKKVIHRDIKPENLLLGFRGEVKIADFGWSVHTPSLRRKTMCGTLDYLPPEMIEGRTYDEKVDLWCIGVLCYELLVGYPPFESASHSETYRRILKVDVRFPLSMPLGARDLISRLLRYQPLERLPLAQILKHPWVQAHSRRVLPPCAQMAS
Outline: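 Kinome scan of 456 kinases using an active-site-directed binding competition assay, followed by determination of binding affinities (Kd). Aurora B in this scan was free enzyme without INCENP.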

Sequence of Aurora kinase B/Inner centromere protein (Q96GD4 whole entry): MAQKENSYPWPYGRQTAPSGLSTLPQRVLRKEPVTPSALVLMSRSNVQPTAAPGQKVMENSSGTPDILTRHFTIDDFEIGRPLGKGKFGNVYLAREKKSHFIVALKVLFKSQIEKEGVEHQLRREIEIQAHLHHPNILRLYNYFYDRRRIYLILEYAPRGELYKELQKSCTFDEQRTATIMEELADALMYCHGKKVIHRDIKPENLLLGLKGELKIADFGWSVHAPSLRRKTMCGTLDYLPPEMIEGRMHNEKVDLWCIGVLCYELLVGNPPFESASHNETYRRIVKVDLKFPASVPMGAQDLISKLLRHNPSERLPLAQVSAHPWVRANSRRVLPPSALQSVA
Sequence of Aurora kinase B/Inner centromere protein (Q9NQS7 whole entry, further chain): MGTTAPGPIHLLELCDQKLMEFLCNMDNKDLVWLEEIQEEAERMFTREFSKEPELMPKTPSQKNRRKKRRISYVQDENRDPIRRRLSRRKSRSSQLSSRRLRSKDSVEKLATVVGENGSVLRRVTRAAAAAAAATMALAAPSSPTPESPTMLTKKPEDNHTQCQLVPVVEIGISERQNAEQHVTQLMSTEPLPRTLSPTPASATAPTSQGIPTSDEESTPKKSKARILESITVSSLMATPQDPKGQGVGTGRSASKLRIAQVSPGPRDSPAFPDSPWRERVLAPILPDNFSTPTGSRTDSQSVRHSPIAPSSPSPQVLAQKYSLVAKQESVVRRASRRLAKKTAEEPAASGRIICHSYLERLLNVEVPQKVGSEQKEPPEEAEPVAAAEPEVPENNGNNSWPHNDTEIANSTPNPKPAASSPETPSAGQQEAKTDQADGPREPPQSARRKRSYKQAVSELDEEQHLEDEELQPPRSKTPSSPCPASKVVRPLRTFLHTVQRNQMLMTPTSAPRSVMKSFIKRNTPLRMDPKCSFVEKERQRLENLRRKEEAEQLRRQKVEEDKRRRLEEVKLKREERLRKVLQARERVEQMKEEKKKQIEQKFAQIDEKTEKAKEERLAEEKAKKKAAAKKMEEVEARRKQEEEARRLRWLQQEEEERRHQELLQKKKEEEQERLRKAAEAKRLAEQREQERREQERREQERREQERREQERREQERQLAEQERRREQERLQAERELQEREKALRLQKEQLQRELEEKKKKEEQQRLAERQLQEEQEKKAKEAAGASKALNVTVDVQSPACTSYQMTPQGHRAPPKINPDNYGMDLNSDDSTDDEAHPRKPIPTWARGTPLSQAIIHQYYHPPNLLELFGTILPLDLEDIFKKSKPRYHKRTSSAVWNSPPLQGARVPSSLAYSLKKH

CCc1ccc(/N=C2\S/C(=C\c3ccnc(Nc4ccc(C(=O)O)cn4)c3)C(=O)N2C)cc1
IC50 [1]: 150 nM | IC50 (Aurora kinase A): 1400 nM | Kd (Aurora kinase C): 10.8 nM

Reference: ChEMBL document CHEMBL3861974, “Discovery of a Selective Aurora A Kinase Inhibitor by Virtual Screening” (J Med Chem, 2016)
